Sampled rows, rich in hits. Any-hit rate of the full collection: about 4.2%.
TAAR1 antag – human TAAR1 antagonism. CHO RD-HGA16 TAAR1, Fluo-8 calcium fluorescence, antagonist. inhibition, % at 3 µM. 360,000 compounds, 1.5% hits;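 active = inhibition above a per-plate cutoff, the mean inhibition of test compounds on that plate plus 3 SD, cut at about 49% in these data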;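 note: 0% = DMSO plus EC80 beta-PEA response and 100% = DMSO alone without agonist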
Target sequence (Q96RJ0 whole entry, looked up): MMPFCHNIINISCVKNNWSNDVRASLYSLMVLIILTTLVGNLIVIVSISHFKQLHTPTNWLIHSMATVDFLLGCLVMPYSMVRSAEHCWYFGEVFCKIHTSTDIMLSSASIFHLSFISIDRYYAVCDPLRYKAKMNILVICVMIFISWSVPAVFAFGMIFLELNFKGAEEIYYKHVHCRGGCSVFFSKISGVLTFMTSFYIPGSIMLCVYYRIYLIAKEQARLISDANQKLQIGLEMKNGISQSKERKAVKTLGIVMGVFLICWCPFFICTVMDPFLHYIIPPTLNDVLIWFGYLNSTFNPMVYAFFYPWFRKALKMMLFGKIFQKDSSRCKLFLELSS
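Assay system: CHO-derived RD-HGA16 cells stably expressing human TAAR1 plus Gα16. Timing: 140 s kinetic read after compound, 140 s after agonist. Technique: kinetic Fluo-8 calcium fluorescence measurement. Measure: % inhibition of agonist calcium response.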
GalR3 antag – antagonists of human GalR3; O60755; HEK293 GalR3-CNG cAMP membrane potential fluorescence; galR3 body fused to GalR1 C-terminus; inhibition, % at 3 µM; 360,000 compounds, 0.44% hits;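 active = inhibition above the screen-wide average plus 3 SD, cut at about 13% in these data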;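 note: forskolin and galanin both at EC90 stimulate the cells; cAMP rise reported by CNG channel membrane potential dye signal; 0% = forskolin plus galanin with DMSO and 100% = forskolin alone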
OX1R antag-1 – human HCRTR1 antagonism; O43613; CHO/OX1R cells, Fluo-8 calcium fluorescence, orexin A; inhibition, % at 5 µM; 330,000 compounds, 0.43% hits;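 active = inhibition above its plate's threshold, mean inhibition of all tested compounds on the plate plus 3 SD, cut at about 37% in these data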;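 note: 0% = orexin A challenge wells and 100% = SB-334867-A antagonist wells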
Target sequence (O43613 whole entry, looked up): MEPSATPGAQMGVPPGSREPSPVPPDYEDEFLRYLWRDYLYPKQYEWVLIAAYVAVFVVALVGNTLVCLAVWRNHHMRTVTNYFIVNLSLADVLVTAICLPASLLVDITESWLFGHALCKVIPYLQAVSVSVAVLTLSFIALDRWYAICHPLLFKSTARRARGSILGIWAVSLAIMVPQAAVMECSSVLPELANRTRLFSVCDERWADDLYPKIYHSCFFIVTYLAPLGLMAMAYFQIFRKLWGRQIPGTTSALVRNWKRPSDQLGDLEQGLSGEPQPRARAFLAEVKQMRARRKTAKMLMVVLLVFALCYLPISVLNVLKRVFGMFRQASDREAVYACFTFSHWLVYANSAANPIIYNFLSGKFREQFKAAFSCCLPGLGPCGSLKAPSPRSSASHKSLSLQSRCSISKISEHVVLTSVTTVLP
OX1R antag-2 – blocks the human orexin 1 receptor | OX1R-expressing cells, FRET antagonist read-out | O43613 | 330,000 compounds, 1.8% hits | inhibition, % at 6.6 µM | AID 485270; in the data active = inhibition mostly above about 38%, no sharp cut-off; inactive = mostly below about 40%;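 note: 0% = agonist challenge alone and 100% = reference antagonist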
TAAR1 agonist – agonists of human TAAR1; CHO RD-HGA16 TAAR1, Fluo-8 calcium fluorescence; vehicle wells 0%, saturating PEA agonist 100%; activation, % at 3 µM; 360,000 compounds, 0.99% hits; AID 624467; Q96RJ0;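 active = activation above the mean activation of all test compounds in the run plus 3 SD, cut at about 38% in these data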
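System: CHO RD-HGA16 cells carrying human TAAR1 plus Gα16; Incubation: 17-24 h seeding, 75 min 37 °C dye, 30 min RT; Measured by: Fluo-8 fluorescence, 5 s baseline then 140 s kinetic read; Control set: DMSO and PEA EC100; Replication: single well for each compound.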
CHO parental Ca – counter-screen for OX1R antagonists: effect in parental CHO cells; parental CHO-K1, ATP-induced calcium, Fluo-8 fluorescence; inhibition, % at 5.6 µM; 330,000 compounds, 0.63% hits;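 active = inhibition above that plate's mean sample inhibition plus 3 SD, cut at about 26% in these data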;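 note: 0% = ATP-challenged DMSO wells and 100% = DMSO wells without ATP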
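Material: parental CHO cells / Compound: single nominal dose of 5.6 µM per compound / Signal: Fluo-8 fluorescence / Replicates: singlicate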
TAAR1 ag conf – human TAAR1 agonism, confirmed; shares compounds with TAAR1 agonist; CHO RD-HGA16 TAAR1, Fluo-8 calcium fluorescence; scaled: DMSO 0%, maximal phenethylamine 100%; activation, % at 3 µM; 2,400 compounds, 82% hits;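 active = activation above a cutoff set at the run's mean compound activation plus 3 SD, cut at about 39% in these data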
Ga16 nonsel ag – nonselective agonist in parental cells, TAAR1 agonist counter-screen | 2,400 compounds, 50% hits | activation, % at 3 µM | AID 651787 | shares compounds with TAAR1 agonist | CHO-Ga16 parental, Fluo-8 calcium fluorescence; normalized to maximal ATP response, DMSO zero;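 active = activation above the run cutoff, the mean activation over all tested wells plus 3 SD, cut at about 12% in these data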;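 note: 0% = DMSO wells and 100% = maximal ATP response on the peak over basal ratio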
TAAR1 desens – human TAAR1 agonist that also desensitizes the receptor; inhibition, % at 3 µM; 2,400 compounds, 46% hits; CHO RD-HGA16 hTAAR1, Fluo-8 calcium, beta-PEA response inhibition; shares compounds with TAAR1 agonist;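 active = inhibition above the run cutoff, the mean inhibition of all test compounds plus 3 SD, cut at about 49% in these data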;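 note: beta-PEA stimulus applied at its EC80; loss of beta-PEA calcium signal after compound pretreatment read as receptor desensitization; 0% = DMSO with beta-PEA at EC80 and 100% = DMSO alone without agonist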
Ga16 nonsel ant – nonselective Ga16 antagonism, counter-screen | CHO-Ga16 ATP-induced calcium, Fluo-8 fluorescence | inhibition, % at 3 µM | 2,400 compounds, 39% hits | AID 651952 | shares compounds with TAAR1 agonist;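 active = inhibition above the plate's mean compound inhibition plus 3 SD, computed per plate, cut at about 22% in these data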;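 note: 0% = EC80 ATP with DMSO and 100% = DMSO wells without ATP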
* = called active by the depositor; . = no result given.

SMILES	TAAR1 antag	GalR3 antag	OX1R antag-1	OX1R antag-2	TAAR1 agonist	CHO parental Ca	TAAR1 ag conf	Ga16 nonsel ag	TAAR1 desens	Ga16 nonsel ant
Cc1[nH]c2ccccc2c1C(=O)CN1C(=O)NC(C)(c2ccc(Cl)cc2Cl)C1=O (stereo not drawn)	55.2*	-11.7	34.4	13.3	70.2*	23.0	75.2*	38.5*	64.2*	47.7*
C#CCNC(=O)C1=C[C@H](c2csc3ccccc23)[C@@H](CCCO)[C@H](OCC)O1	9.1	1.5	-14.3	25.7	4.8	-24.4	.	.	.	.
O=C(Cc1ccc(-n2cccc2)cc1)NCc1ccccc1Cl	50.2*	-2.8	-16.5	14.8	76.7*	-15.4	1.2	0.3	-3.7	-0.8
CC1CCCN(c2c([N+](=O)[O-])c(=O)oc3ccccc23)C1 (stereo not drawn)	.	-6.5	3.8	6.0	.	9.1	.	4.2	.	3.8
COc1ccc(C(=O)Nc2cnc3sc(C)nn3c2=O)cc1	-13.1	-4.3	-11.5	21.0	3.8	5.3	.	.	.	.
O=C(O)C1CCCCC1C(=O)NCCc1cccc(Cl)c1 (stereo not drawn)	68.4*	-1.9	-3.2	14.3	89.8*	-2.6	87.9*	2.3	69.5*	-1.4
Cc1ccc(C(=O)NS(=O)(=O)c2ccccc2)cc1	17.5	-2.6	7.7	11.9	9.8	-12.8	.	.	.	.
Cc1ccn2c(CNCC3OCCc4ccccc43)c(C(=O)N3CCCCCC3)nc2c1 (stereo not drawn)	38.6	-5.2	-21.1	13.7	83.9*	-20.2	81.3*	4.6	71.1*	13.6
CCc1nnc(NC(=O)CSc2nnc(CNc3ccc(Cl)cc3)o2)s1	.	.	-19.9	13.3	.	-10.4	.	.	.	.
CC(=O)Nc1ccc(N2C(=O)c3cccc4c(O)ccc(c34)C2=O)cc1	42.3	-4.4	61.4*	15.8	173.7*	58.3*	63.4*	65.1*	30.9	39.3*
O=C(Nc1nc2ccccc2[nH]1)c1cccc(Cl)c1	3.6	-6.5	-20.5	19.5	0.1	-10.0	.	.	.	.
CCCCCNC(=O)[C@@H]1CSC2c3ccccc3C(=O)N21 (stereo partly drawn)	-29.7	-8.0	-28.8	-3.5	1.0	-18.7	.	.	.	.
O=C(NCCC1=CCCCC1)C1CC(=O)N(C2CCCCCC2)C1 (stereo not drawn)	-5.4	0.1	-35.8	3.7	4.4	-17.6	.	.	.	.
COC(=O)C(NC(=O)c1ccccc1C)(Nc1ncc(S(=O)(=O)c2ccc([N+](=O)[O-])cc2)s1)C(F)(F)F (stereo not drawn)	30.3	-2.8	8.9	20.3	70.2*	-5.6	54.8*	25.7*	51.5*	22.5*
O=C(OCc1nc2scc(-c3ccccc3)c2c(=O)[nH]1)c1cc([N+](=O)[O-])ccc1Cl	17.3	-4.0	14.7	21.4	0.2	-17.4	.	.	.	.
COc1cccc(/C=N/Nc2ncnc(Cl)c2N)c1O	-9.9	-5.4	-1.2	54.0	1.8	-3.2	.	.	.	.
COc1ccc(C(C#N)Nc2ccccc2OC)cc1 (stereo not drawn)	-7.7	-4.1	-13.1	4.0	14.5	-12.4	.	.	.	.
O=C(c1nc2ccc(Cl)cn2c1CN1CCCC(CO)C1)N1CCc2ccccc2C1 (stereo not drawn)	-26.9	-2.3	-30.0	32.2	1.3	-15.8	.	.	.	.
Cc1ccc(C(C)(C)C)cc1S(=O)(=O)Nc1ncnc2sccc12	-8.1	-5.3	5.8	6.3	3.8	-26.9	.	.	.	.
COc1ccc(C2CC(=O)C(c3ccc(C)cc3)=CN2Cc2ccccc2)cc1 (stereo not drawn)	21.6	-8.1	.	.	-1.1	.	.	.	.	.
O=C(N=Nc1c(O)n(C2OC(=O)c3ccccc32)c2ccccc12)c1ccc(O)cc1 (stereo not drawn)	34.7	-3.3	-5.1	12.8	71.0*	-14.2	8.3	8.5	14.3	18.5
CC(C)c1ccc(-c2c(NCCc3ccccc3)c(=O)c2=O)cc1	-4.0	6.0	-4.4	3.9	49.1*	0.9	37.0	1.9	13.2	9.1
O=C(N/N=C/c1cc2c(cc1[N+](=O)[O-])OCO2)c1cccnc1	-6.1	-0.8	-10.9	42.5	1.5	-1.7	.	.	.	.
COC(=O)COc1cccc2c(=O)n(CC(=O)N3CCCCC3)ccc12	20.7	5.8	-21.7	10.5	-3.6	-12.2	.	.	.	.
N=C1N(/N=C/c2ccccc2)C(=Nc2ccccc2)C(=S)N1c1ccccc1	12.2	-4.8	-23.4	5.9	46.2*	-3.2	4.1	-0.7	26.0	13.8
SMILES	TAAR1 antag	GalR3 antag	OX1R antag-1	OX1R antag-2	TAAR1 agonist	CHO parental Ca	TAAR1 ag conf	Ga16 nonsel ag	TAAR1 desens	Ga16 nonsel ant
O=C(CCCc1ccccc1)Nc1cccc2c1CCCC2	70.6*	-6.0	-17.7	17.4	54.6*	-4.3	5.7	5.3	9.4	17.6
CCCOC(=O)c1ccc2c(c1)C(=O)N(c1ccccc1)C2=O	53.1*	-4.9	-7.9	10.3	68.1*	-5.3	15.1	6.1	24.3	19.3
CCc1ccc(NC(=O)NCc2ccc3c(c2)OCO3)cc1	-12.0	0.0	-16.8	8.1	2.2	-1.1	.	.	.	.
Cc1cc(OCC(O)CNC(C)c2ccccc2)ccc1C(C)C (stereo not drawn)	29.6	-15.1	-5.1	3.6	62.7*	9.1	70.7*	32.1*	53.7*	32.1*
CN1C(=S)N(c2cccnc2)C(=O)/C1=C\c1ccc(N(C)C)cc1	33.0	-9.4	.	.	73.8*	.	29.3	38.6*	41.6	49.6*
O=C(NCc1ccc(F)cc1)C1CC(=O)N(C2CCCCC2)C1 (stereo not drawn)	6.0	-7.5	-15.3	15.6	-0.6	-8.7	.	.	.	.
COc1cc(/C=C(\C#N)C(=O)Nc2cccc(C(=O)O)c2)ccc1OCc1ccc(C)cc1	33.1	-8.2	-0.5	31.4	-2.6	-1.3	.	.	.	.
CN(C(=O)CCc1nc(-c2ccccc2F)no1)c1ccccc1	-18.8	-1.5	-10.0	0.6	44.9*	4.5	6.3	7.3	4.5	1.8
CCOc1cccc(-c2c(C(=O)N/N=C/c3cccs3)nnn2-c2nonc2N)c1	20.7	1.3	-7.7	7.9	110.1*	-11.6	91.4*	55.2*	38.2	21.1
Cc1cc(C(=O)NNC(=S)NCc2ccco2)nn1C	11.7	-4.1	-13.7	9.6	-0.3	-11.3	.	.	.	.
O=C(O)c1sccc1S(=O)(=O)c1ccccc1	-2.1	0.6	2.8	14.8	-1.5	1.5	.	.	.	.
Cc1ccc(-c2csc(NC(=O)c3cccc(N4C(=O)CCC4=O)c3)n2)o1	.	.	-22.6	12.0	.	-8.9	.	.	.	.
C1=C(CCNc2ncnc3nc[nH]c23)CCCC1	27.6	0.1	-12.2	12.0	3.7	12.7	.	.	.	.
CC(=O)N(CN1C(=O)c2ccccc2C1=O)c1cccc(C)c1	1.2	-0.4	-1.9	13.9	0.1	-18.3	.	.	.	.

Compound activity as filed in PubChem.
